High-throughput results: PubChem BioAssay, several laboratories
MDM2 E3 inh: MDM2-luciferase reporter signal enhancers, primary screen, MDM2 E3 ligase inhibitor project, cell-based, luminescence, 1536-well; signal enhancement, % at 5 µM; 0.11% of 210,000 active; cell-based MDM2 ubiquitination luciferase reporter, 2 h; 0 = plate control, 100 = twice control, blank-subtracted; AID 1230, 2008;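 active = signal enhancement of 30% or more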;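 also: luminescence tracks abundance of the self-degrading MDM2-luciferase fusion protein; higher signal means inhibition of MDM2 E3 ligase activity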
Target sequence (Q00987 whole entry, looked up, the tested form may be a part): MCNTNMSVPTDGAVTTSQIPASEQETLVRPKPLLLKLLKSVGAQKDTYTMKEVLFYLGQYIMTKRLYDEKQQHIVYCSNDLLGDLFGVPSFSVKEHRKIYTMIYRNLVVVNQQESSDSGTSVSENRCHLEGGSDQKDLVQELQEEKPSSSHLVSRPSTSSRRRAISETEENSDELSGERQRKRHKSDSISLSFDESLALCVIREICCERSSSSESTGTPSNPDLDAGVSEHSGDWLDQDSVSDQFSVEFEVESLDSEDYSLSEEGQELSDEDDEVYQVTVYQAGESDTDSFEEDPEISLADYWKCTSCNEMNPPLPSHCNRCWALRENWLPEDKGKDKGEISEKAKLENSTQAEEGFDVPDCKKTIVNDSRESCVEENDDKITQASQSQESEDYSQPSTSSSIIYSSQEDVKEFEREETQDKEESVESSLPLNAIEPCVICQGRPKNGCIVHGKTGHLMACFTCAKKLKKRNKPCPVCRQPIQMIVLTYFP
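Timing – 2 h compound exposure at 37 °C · Assay system – mammalian cells stably expressing self-ubiquitinating, self-degrading MDM2 E3–luciferase fusion · Amount – 2000 cells seeded into each well · Measure – % luminescence enhancement versus blank-corrected plate control mean · Measured by – SteadyLite luminescence, 15 min reagent step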
Autophagy mod: autophagy modulators in MEF cells, primary screen, imaging, high-content, MEF GFP-LC3. MEF GFP-LC3 puncta imaging; test concentration mostly 10 µM. calls only at 10 µM (by protocol). 0.98% of 190,000 active. AID 463193, 2010;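 active = percentage of spot-positive cells more than 3 SD above its plate mean, without a fluorescence outlier flag or 80% toxicity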;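 also: spot-positive cell cutoff set from DMSO-treated cells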
Dynein transport: inhibitors of GR-EGFP nuclear translocation, primary screen, dynein cargo transport inhibitor project, imaging, high-content, 3617.4 mouse cells. test concentration mostly 20 µM; stimulated with dexamethasone, 1 µM; hits give low values. 0.47% of 220,000 active. z-score, hits read low. AID 1381, 2008;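 active = plate z-score of nuclear minus cytoplasmic receptor signal below a set negative limit, without overly bright fluorescence or cell loss, cut at about -3.5 in these data, passing the limit was not always enough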;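 also: z-score of nuclear minus cytoplasmic ring GR-EGFP intensity difference per well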
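Medium: Induction medium lacking tetracycline, stripped serum | Probe or stimulus: 1.0 µM final dexamethasone stimulus | Schedule: 48 h induction, then 1 h compound, then 30 min agonist, 37 °C | Signal: Automated 10x imaging of fixed Hoechst-stained cells | Evaluation: Per-cell GR-EGFP intensity, nucleus versus surrounding cytoplasmic ring, well-averaged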
TNF necrop inh: inhibitors of TNF-alpha triggered necroptosis, primary screen, cell-based, Jurkat FADD-/-, single concentration | Jurkat FADD-/- TNF necroptosis rescue, ATP luminescence, 24 h; 0 = TNF only, 100 = no-TNF cells | activation (protection from cell death), % at 10 µM | 0.068% of 220,000 active;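 active = activation, meaning protection from cell death, of at least 50% relative to plate controls; inactive = activation below 50%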;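 also: necroptosis triggered by 40 ng/mL TNF-alpha added together with compound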
L929 necroptosis: inhibitors of zVAD-triggered necroptosis, primary screen, L929 cells | L929 zVAD necroptosis rescue, ATP luminescence, 24 h; with zVAD 60 µM | viability rescue, % at 10 µM | 0.38% of 220,000 active;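 active = activation, scaled between plate controls, above about 75%, limit read from the data; inactive = activation under that limit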;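 also: 0% = zVAD with DMSO and 100% = DMSO alone without zVAD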
zVAD necrop conf: inhibitors of zVAD-triggered necroptosis in L929, confirmation, L929 cells, duplicate runs; shares compounds with L929 necroptosis; L929 zVAD-induced necroptosis rescue, ATP luminescence, 24 h; activation (protection from necroptosis), % at 10 µM; 16% of 760 active;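 active = mean protection from necroptosis of at least 50% over duplicate tests; inactive = mean protection below 50%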;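 also: 0% = cells with zVAD alone and 100% = vehicle cells without zVAD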
* marks the source's active call; other numbers are inactive results; i = inactive; . = no result given. Rows were chosen to be rich in hits. Some 1.8% of all compounds tested hit in one or more screens of this group.

SMILES | MDM2 E3 inh | Autophagy mod | Dynein transport | TNF necrop inh | L929 necroptosis | zVAD necrop conf
Cc1ccc(C(=O)Nc2cccc(C(F)(F)F)c2)cc1Nc1ccccn1 | 9 | . | 0.2 | 3 | 79* | 65*
COc1cc(NC(=O)CN2C(=O)CN(C)C2=O)c(C)cc1[N+](=O)[O-] | -8 | i | -0.37 | 2 | 1 | .
CCCC(=O)n1nc(-c2cccnc2)nc1NCc1ccccc1 | 14 | i | 0.23 | 2 | 79* | 1
Cc1cc(C)cc(-c2nnc(SCC(=O)N3CCN(C(=O)c4ccco4)CC3)o2)c1 | 5 | i | -0.82 | -7 | 85* | 24
C=CCn1c(SCc2ccc(C(=O)Nc3nccs3)cc2)nnc1-c1ccc(C)c(Cl)c1 | -3 | i | 0.068 | 9 | 103* | 60*
CCOC(=O)c1ccc(N=c2sc(C(=O)OC)cc(=O)n2-c2ccc(C(=O)OCC)cc2)cc1 | . | i | -3.3 | -16 | . | .
CCCCNC(=O)Nc1nc2ccc(CC)cc2s1 | -16 | i | -0.41 | 8 | 78* | 2
O=c1oc(Nc2cccc(Cl)c2)nc2ccccc12 | 11 | i | -0.2 | 1 | -1 | .
O=C(c1cccc([N+](=O)[O-])c1)n1nc(-c2ccccc2)nc1NCc1ccccc1 | -17 | i | 0.19 | 4 | 80* | 3
CC(=O)N(C(C)=O)c1ncc2c([nH]c3ccccc32)c1C#N | -11 | i | 0.71 | -11 | 87* | 44
COC(=O)C1=C(C)N(Cc2ccc(C)cc2)C(=O)/C1=C\c1ccc(O)c(OC)c1 | -5 | i | -2.1 | -9 | 0 | .
CC(=O)c1c(C)[nH]c(C(=O)OCc2cccc(Cl)c2)c1C | -16 | i | 0.089 | -1 | 79* | 8
COc1ccc(C(=O)NNC(=O)Nc2ccc(Cl)cc2)cc1 | -2 | i | -1 | 1 | 81* | 2
O=C(Nc1cccc(Oc2ccc3c(c2)C(=O)NC3=O)c1)c1cccs1 | -5 | i | 0.056 | 0 | 87* | 43
Cc1ccc(S(=O)(=O)N2CCc3ccccc3C2CC(=O)O)cc1 (stereo unspecified) | -9 | . | 1.3 | 0 | 0 | .
CCOc1ccc(NC(=O)Nc2ccc(Br)cn2)cc1 | -22 | i | -0.37 | 4 | 75* | 2
COc1ccc(OCc2nnc(NC(=O)Nc3ccccc3F)s2)cc1 | . | . | -0.43 | 3 | 83* | 5
O=C(Cn1cccc1)N1CCN(C(c2ccccc2)c2ccccc2)CC1 | -13 | i | 1 | -1 | 0 | .
COc1ccc(C(=O)/C=C/C(=O)N(Cc2ccccc2OC)C(C(=O)NC2CCCCC2)c2ccncc2)c(O)c1 (stereo unspecified) | 6 | i | -0.51 | 4 | 1 | .
O=C(Cn1cnc([N+](=O)[O-])c1)NC1CCCC1 | 8 | i | 0.23 | 1 | 0 | .
Cc1ccccc1NC(=O)C(=Cc1ccc(C(=O)O)cc1)C(=O)Nc1ccccc1C | -2 | i | -2.6 | 43 | 79* | 38
COc1cccc(C(=O)NC2CCN(C(=O)N3CCCCC3)CC2)c1 | -47 | i | -0.73 | 1 | 3 | .
CCc1nnc(NS(=O)(=O)c2ccc(N/C=C/C(=O)c3ccc(OC)cc3)cc2)s1 | 5 | i | 0.44 | 0 | 79* | 2
Cc1cccc(OCCC(=O)Nc2ccc(F)c(Cl)c2)c1 | -8 | i | 0.85 | 3 | 1 | .
CC(C)CNC(=O)CC(=O)N/N=C/c1ccc(F)cc1 | 3 | i | -0.85 | 1 | 1 | .
SMILES | MDM2 E3 inh | Autophagy mod | Dynein transport | TNF necrop inh | L929 necroptosis | zVAD necrop conf
CCC(=O)n1nc(-c2cccnc2)nc1NCc1ccccc1 | -18 | i | -0.17 | 2 | 79* | 8
CCc1c(C)[nH]c(C(=O)OCc2ccccc2)c1C | 0 | i | 1.7 | 1 | 86* | 8
Cc1ccc2oc(=O)c3cc(C(=O)N4CCN(C(=O)c5ccco5)CC4)sc3c2c1 | 2 | i | -1.1 | 0 | 0 | .
CCOC(=O)N1CCN(C(=O)CSCc2ccc(Br)cc2)CC1 | -8 | i | 1.5 | -1 | 19 | .
CC(C)(C)c1nc(SCC(=O)N2CCCC2)c2ccccc2n1 | -9 | i | -0.33 | -2 | 1 | .
Cc1cc(NO)c(C(C)C)cc1N=O | -11 | i | 0.14 | -2 | 78* | 8
O=C(O)CN1C(=O)NC2NC(=O)NC21 (stereo unspecified) | -1 | i | -0.82 | 0 | 1 | .
COc1ccc(NC(=S)NNC(=S)Nc2cccc(C(F)(F)F)c2)cc1 | -14 | . | -1.2 | 0 | 77* | 6
CC(C)NC(=O)C1(c2ccccc2)CCOCC1 | -12 | i | -0.39 | 0 | 0 | .
CC(C)C(=O)Nc1cc(C(F)(F)F)ccc1-n1ccnc1 | -7 | i | 0.56 | 1 | 1 | .
O=C(c1cc(COc2ccc(F)cc2F)on1)N1CCCC(c2ccccc2)C1 (stereo unspecified) | 0 | i | -0.58 | 3 | 4 | .
COc1ccc2cc3cc(C(=O)NCc4cccnc4)oc3nc2c1 | -14 | i | 2.2 | -3 | -1 | .
COc1ccc(-c2nnn(CC(=O)N3CCN(c4ccccc4OC)CC3)n2)cc1OC | -13 | i | 0.58 | 2 | -1 | .
O=c1/c(=C\c2ccc(F)cc2)sc2n1CCCN=2 | -3 | i | -1.4 | -1 | 76* | 0
CN=C1S/C(=C\c2cc(C)n(-c3ccccc3F)c2C)C(=O)N1C | -15 | i | 0.71 | -13 | 78* | 6
Nc1cc(C(=O)OCC(=O)NC(c2ccccc2)c2ccccc2)ccc1Cl | 11 | i | -1.2 | -1 | 85* | 36
COc1ccc(NC(=O)Nc2cccc(C(F)(F)F)c2)cn1 | -12 | i | 0.26 | 4 | 77* | 4
COc1ccc(C(=O)Nc2ccc(Cc3ccncc3)cc2)cc1Br | -13 | i | -0.77 | -1 | 0 | .
OCCOCCN1CCN(C(=S)Nc2ccccc2)CC1 | -17 | i | -0.41 | 1 | 0 | .
NC(=O)c1c(-c2ccccc2)oc2ccc(O)cc12 | 0 | i | 0.33 | 0 | 85* | 40
O=C1CNC(=S)N1CCc1ccc(Cl)cc1 | -5 | . | -1.5 | 21 | 83* | 35
C(=N\c1c(-c2ccccc2)nc2n1CCS2)/c1ccccc1 | -14 | i | -0.14 | -2 | 0 | .
O=C(COC(=O)[C@@H]1CCCN1S(=O)(=O)c1ccccc1F)Nc1ccc(OC(F)F)cc1 | 18 | i | -0.16 | 1 | 0 | .
